# Data as given in ChEMBL document CHEMBL1122172, “Syntheses and diuretic activity of 1,2-dihydro-2-(3-pyridyl)-3H-pyrido[2,3-d]pyrimidin-4-one and related compounds” (1982).
# Where “and” joins values, the source holds several entries; their conditions need not be identical. Identical values can stand only once.
# Tests used:
# Format in all cases: functional, Urine
# Rattus norvegicus [1] = test: Diuretic activity by measuring the urinary output at the dose of 25 mg/kg
# Outline: (§1)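 Male Sprague–Dawley rats (195–225 g) were fasted and deprived of water for 18 h. The compound was given orally, dissolved in 25 mL/kg saline; controls got saline alone. Groups of eight were housed as pairs in metabolism cages. Urine volume was read at 2 and 5 h, with total Na+, Cl− and K+ mequiv excreted. Values are mean ± SEM, N = 8.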
# Rattus norvegicus [2] = test: Diuretic activity by measuring the urinary output at the dose of 75 mg/kg
# Outline: (§2)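 Groups of eight male Sprague–Dawley-derived rats, fasted 18 h with water ad libitum, received oral doses by dosing needle in 5% acacia–isotonic saline; the vehicle served as control. Rats were placed in metabolism cages with no food or water, and urine was collected for 5 h. Bladders were then emptied by pulling at the tail base (modified Lipschitz method).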
# Rattus norvegicus [3] = test: Total Cl- milliequivalents excretion in diuretic test at the dose of 25 mg/kg; outline: as §1
# Rattus norvegicus [4] = test: Total Cl- milliequivalents excretion in diuretic test at the dose of 75 mg/kg
# Rattus norvegicus [5] = test: Total K+ milliequivalents excretion in diuretic test at the dose of 25 mg/kg; outline: as §1
# Rattus norvegicus [6] = test: Total Na+ milliequivalents excretion in diuretic test at the dose of 25 mg/kg; outline: as §1
# Rattus norvegicus [7] = test: Diuretic activity by measuring the urinary output at the dose of 50 mg/kg; outline: as §2
# Rattus norvegicus [8] = test: Total Cl- milliequivalents excretion in diuretic test at the dose of 50 mg/kg
# Rattus norvegicus [9] = test: Total K+ milliequivalents excretion in diuretic test at the dose of 50 mg/kg
# Rattus norvegicus [10] = test: Total Na+ milliequivalents excretion in diuretic test at the dose of 50 mg/kg
# Rattus norvegicus [11] = test: Total Na+ milliequivalents excretion in diuretic test at the dose of 75 mg/kg; settings: 75 mg/kg
# Rattus norvegicus [12] = test: Diuretic activity by measuring the urinary output at the dose of 100 mg/kg; outline: as §2
# Rattus norvegicus [13] = test: Diuretic activity by measuring the urinary output at the dose of 400 mg/kg; outline: as §2
# Rattus norvegicus [14] = test: Total Cl- milliequivalents excretion in diuretic test at the dose of 27 mg/kg
# Outline: (§3)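 Oral dosing was in 25 mL/kg saline to male Sprague–Dawley rats (195–225 g) after 18 h without food or water, with saline-only controls. Groups of eight were kept two per metabolism cage. Urinary Na+, Cl− and K+ were reported as total mequiv excreted, with electrolyte analysis done externally. Values are mean ± SEM of two rats per cage, N = 8.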
# Rattus norvegicus [15] = test: Total Cl- milliequivalents excretion in diuretic test at the dose of 81 mg/kg; outline: as §3
# Rattus norvegicus [16] = test: Total Cl- milliequivalents excretion in diuretic test at the dose of 9 mg/kg; outline: as §3
# Rattus norvegicus [17] = test: Total K+ milliequivalents excretion in diuretic test at the dose of 27 mg/kg; outline: as §3
# Rattus norvegicus [18] = test: Total K+ milliequivalents excretion in diuretic test at the dose of 3 mg/kg; outline: as §3
# Rattus norvegicus [19] = test: Total K+ milliequivalents excretion in diuretic test at the dose of 81 mg/kg; outline: as §3
# Rattus norvegicus [20] = test: Total Na+ milliequivalents excretion in diuretic test at the dose of 27 mg/kg; outline: as §3
# Rattus norvegicus [21] = test: Total Na+ milliequivalents excretion in diuretic test at the dose of 3 mg/kg; outline: as §3
# Rattus norvegicus [22] = test: Total Na+ milliequivalents excretion in diuretic test at the dose of 81 mg/kg; outline: as §3
# Rattus norvegicus [23] = test: Total Na+ milliequivalents excretion in diuretic test at the dose of 9 mg/kg; outline: as §3
# Rattus norvegicus [24] = test: Diuretic activity by measuring the urinary output after 2 hr at the dose of 25 mg/kg
# Outline: (§4)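 Male Sprague–Dawley rats (195–225 g) were fasted and deprived of water for 18 h, then dosed orally with compound dissolved in 25 mL/kg saline. Controls got 25 mL/kg saline alone. Groups of eight were used, housed two rats per metabolism cage right after dosing. Urine volume was collected at 2 h and 5 h after dosing. Values are mean ± SEM per cage pair, N = 8.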
# Rattus norvegicus [25] = test: Diuretic activity by measuring the urinary output after 2 hr at the dose of 27 mg/kg; outline: as §4
# Rattus norvegicus [26] = test: Diuretic activity by measuring the urinary output after 2 hr at the dose of 3 mg/kg; outline: as §4
# Rattus norvegicus [27] = test: Diuretic activity by measuring the urinary output after 2 hr at the dose of 81 mg/kg; outline: as §4
# Rattus norvegicus [28] = test: Diuretic activity by measuring the urinary output after 2 hr at the dose of 9 mg/kg; outline: as §4
# Rattus norvegicus [29] = test: Diuretic activity by measuring the urinary output after 5 hr at the dose of 25 mg/kg; outline: as §4
# Rattus norvegicus [30] = test: Diuretic activity by measuring the urinary output after 5 hr at the dose of 27 mg/kg; outline: as §4
# Rattus norvegicus [31] = test: Diuretic activity by measuring the urinary output after 5 hr at the dose of 3 mg/kg; outline: as §4
# Rattus norvegicus [32] = test: Diuretic activity by measuring the urinary output after 5 hr at the dose of 81 mg/kg; outline: as §4
# Rattus norvegicus [33] = test: Diuretic activity by measuring the urinary output after 5 hr at the dose of 9 mg/kg; outline: as §4
# Rattus norvegicus [34] = test: Total K+ milliequivalents excretion in diuretic test at the dose of 9 mg/kg; outline: as §3
# Rattus norvegicus [35] = test: Total Cl- milliequivalents excretion in diuretic test at the dose of 3 mg/kg; outline: as §3
smiles,measurement,setting,value
O=C1NC(c2ccccc2)Nc2ncccc21 (stereo unspecified),Control,Rattus norvegicus [1],114%
same,Control,Rattus norvegicus [2],146%
same,Excretion,Rattus norvegicus [3],1.4 m equiv
same,Excretion,Rattus norvegicus [4],1.8 m equiv
same,Excretion,Rattus norvegicus [5],0.5 m equiv
same,Excretion,Rattus norvegicus [6],1.3 m equiv
Nc1ccc(C2NC(=O)c3cccnc3N2)cc1 (stereo unspecified),Control,Rattus norvegicus [7],128%
same,Excretion,Rattus norvegicus [8],1.5 m equiv
same,Excretion,Rattus norvegicus [9],0.5 m equiv
same,Excretion,Rattus norvegicus [10],1.5 m equiv
Cn1cccc1C1NC(=O)c2cccnc2N1 (stereo unspecified),Control,Rattus norvegicus [1],124%
same,Control,Rattus norvegicus [7],113%
same,Excretion,Rattus norvegicus [3],1.4 m equiv
same,Excretion,Rattus norvegicus [8],1 m equiv
same,Excretion,Rattus norvegicus [5],0.3 m equiv
same,Excretion,Rattus norvegicus [6],1.5 m equiv
COC(OC)C1(C)NC(=O)c2ccccc2N1 (stereo unspecified),Control,Rattus norvegicus [1],118%
same,Excretion,Rattus norvegicus [3],1.2 m equiv
same,Excretion,Rattus norvegicus [5],0.4 m equiv
same,Excretion,Rattus norvegicus [6],1.2 m equiv
O=C1NC(c2cccnc2)Nc2ccccc21 (stereo unspecified),Control,Rattus norvegicus [1],96%
same,Excretion,Rattus norvegicus [3],1.1 m equiv
same,Excretion,Rattus norvegicus [5],0.4 m equiv
same,Excretion,Rattus norvegicus [6],1 m equiv
O=C1NC(c2ccc(C(F)(F)F)cc2)Nc2ncccc21 (stereo unspecified),Control,Rattus norvegicus [1],106%
same,Control,Rattus norvegicus [2],98%
same,Excretion,Rattus norvegicus [3],1.4 m equiv
same,Excretion,Rattus norvegicus [4],1.3 m equiv
same,Excretion,Rattus norvegicus [5],0.4 m equiv
same,Excretion,Rattus norvegicus [6],1.3 m equiv
same,Excretion,Rattus norvegicus [11],1.2 m equiv and 0.4 m equiv
O=C1NC(c2cccnc2)Nc2ncccc21 (stereo unspecified),Control,Rattus norvegicus [12],220%
same,Control,Rattus norvegicus [1],221%
same,Control,Rattus norvegicus [13],185%
same,Excretion,Rattus norvegicus [3],2.8 m equiv
same,Excretion,Rattus norvegicus [14],2.6 m equiv
same,Excretion,Rattus norvegicus [15],2.6 m equiv
same,Excretion,Rattus norvegicus [16],1.3 m equiv
same,Excretion,Rattus norvegicus [5],0.6 m equiv
same,Excretion,Rattus norvegicus [17],0.6 m equiv
same,Excretion,Rattus norvegicus [18],0.4 m equiv
same,Excretion,Rattus norvegicus [19],0.4 m equiv
same,Excretion,Rattus norvegicus [6],2.5 m equiv
same,Excretion,Rattus norvegicus [20],2.2 m equiv
same,Excretion,Rattus norvegicus [21],1.4 m equiv
same,Excretion,Rattus norvegicus [22],2.6 m equiv
same,Excretion,Rattus norvegicus [23],1.1 m equiv
same,Excretion,Rattus norvegicus [24],8 mL
same,Excretion,Rattus norvegicus [25],10.4 mL
same,Excretion,Rattus norvegicus [26],4.4 mL
same,Excretion,Rattus norvegicus [27],6 mL
same,Excretion,Rattus norvegicus [28],3 mL
same,Excretion,Rattus norvegicus [29],21 mL
same,Excretion,Rattus norvegicus [30],20.1 mL
same,Excretion,Rattus norvegicus [31],8.1 mL
same,Excretion,Rattus norvegicus [32],19.6 mL
same,Excretion,Rattus norvegicus [33],7.6 mL
same,Excretion,Rattus norvegicus [34],0.4 m equiv
same,Excretion,Rattus norvegicus [35],1.6 m equiv
CN1C(=O)c2cccnc2NC1c1ccco1 (stereo unspecified),Control,Rattus norvegicus [12],233%
same,Control,Rattus norvegicus [1],209%
same,Control,Rattus norvegicus [13],95%
same,Excretion,Rattus norvegicus [3],1.8 m equiv
same,Excretion,Rattus norvegicus [5],0.8 m equiv
same,Excretion,Rattus norvegicus [6],1.8 m equiv
same,Excretion,Rattus norvegicus [24],4.6 mL
same,Excretion,Rattus norvegicus [29],12.2 mL
CC(C)c1ccc(C2NC(=O)c3cccnc3N2)cc1 (stereo unspecified),Control,Rattus norvegicus [1],137%
same,Control,Rattus norvegicus [2],114%
same,Excretion,Rattus norvegicus [3],1.6 m equiv
same,Excretion,Rattus norvegicus [4],1.4 m equiv
same,Excretion,Rattus norvegicus [5],0.6 m equiv
same,Excretion,Rattus norvegicus [6],1.5 m equiv
same,Excretion,Rattus norvegicus [11],1.3 m equiv and 0.6 m equiv
CN1C(=O)c2cccnc2NC1c1cccnc1 (stereo unspecified),Control,Rattus norvegicus [2],149%
same,Excretion,Rattus norvegicus [4],1.7 m equiv
